This is a sample that favours compounds with a hit; in the whole collection about 1.7% have one here.
TPT1 inh: C. albicans TPT1 enzyme inhibition; AID 1962; recombinant caTPT1, FP RNA substrate dephosphorylation; 0.81% of 300,000 active; inhibition, % at 5 µM;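 active = inhibition above the mean of all tested compounds plus 3 SD, set per screening campaign, cut at about 24% in these data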;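 note: plate controls were DMSO alone for no effect and ferristatin control at 100 nM for full effect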
Rpn11 inh: blocks the human proteasome subunit Rpn11 | O00487 | human 26S proteasome, Ub4-pepOG fluorescence polarization; 20S core pre-blocked with epoxomicin | calls only at 20 µM | 0.59% of 360,000 active;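 active = inhibition at 20 µM, scaled to each plate's controls, above about 33%, limit read from the data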
Target sequence (O00487 whole entry, looked up): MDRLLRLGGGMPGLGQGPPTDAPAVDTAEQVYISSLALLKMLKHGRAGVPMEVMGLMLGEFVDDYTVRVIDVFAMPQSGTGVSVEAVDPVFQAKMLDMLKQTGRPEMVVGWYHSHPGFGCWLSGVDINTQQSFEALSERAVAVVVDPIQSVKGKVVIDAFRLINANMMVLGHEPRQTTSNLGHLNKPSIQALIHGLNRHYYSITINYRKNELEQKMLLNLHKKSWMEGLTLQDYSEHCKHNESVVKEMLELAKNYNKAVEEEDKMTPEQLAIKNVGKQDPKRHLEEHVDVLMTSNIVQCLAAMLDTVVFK
IDE cell inh: cellular human IDE inhibition; 0.41% of 320,000 active; inhibition, % at 5.59 µM; HEK cells, FAbetaB cleavage, fluorescence polarization; P14735;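 active = percent inhibition above the average of all tested compounds plus 3 SD, set per screening campaign, cut at about 16% in these data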;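 note: IDE supplied by intact live HEK cells; FP after avidin binding of uncleaved biotin substrate so inhibition keeps polarization high; 0% = DMSO wells and 100% = 60 µM reference IDE inhibitor Ii1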
HNF4A DNA FP: change in binding of human HNF4 alpha to DNA. HNF4a-FITC DNA binding, fluorescence polarization, 1 h. 0.3% of 360,000 active. P41235. AID 1224865. activity change, % at 10 µM; in the data active = activity change above about 30%, passing the limit was not always enough
CSN inh: blocks human CSN-mediated cullin deneddylation | Q92905 | Purified CSN, SCF-Nedd8-OG deneddylation, fluorescence polarization | inhibition, % at 12.5 µM | 0.38% of 360,000 active;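 active = pattern-corrected inhibition above about 35%, with an unprinted fluorescence ratio check between 0.5 and 1.5, limit read from the data, passing the limit was not always enough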;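 note: 0% = enzyme with substrate and 100% = substrate without enzyme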
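Detection – fluorescence polarization · System – HEK293T-derived human Csn5 enzyme · Controls – substrate-only high control, full reaction low control · Timing – 90 min, room temperature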
IDE act: activators of human insulin-degrading enzyme in cells; 0.073% of 340,000 active; activation, % at 5.96 µM; P14735; HEK cells, FAbeta-B cleavage, fluorescence polarization; 0% vehicle, 100% cell-free pure enzyme wells;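 active = activation above the mean of all tested compounds plus 3 SD, set per screening campaign, cut at about 17% in these data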
* = called active by the depositor.

Cc1ccc2cc(CCNC(=O)c3ccc4c(c3)OCO4)c(=O)[nH]c2c1C was read as TPT1 inh -4, Rpn11 inh inactive, IDE cell inh 0, HNF4A DNA FP 34*, CSN inh 7 and IDE act -1.
`COc1cc(C2C(C(=O)/C=C/c3ccccc3)=C(O)C(=O)N2c2ccccn2)ccc1O` (configuration not stated) gave TPT1 inh 8, IDE cell inh 13, HNF4A DNA FP 40*, CSN inh 66 and IDE act 3.
Screening Cc1cc(C)nc(NS(=O)(=O)c2ccc(NC(=O)C3COc4ccccc4O3)cc2)n1 (configuration not stated) returned TPT1 inh -6, Rpn11 inh inactive, IDE cell inh 4, HNF4A DNA FP 0 and CSN inh 0.
O=C(Nc1cc(S(=O)(=O)N2CCOCC2)ccc1N1CCOCC1)c1ccccc1F was read as Rpn11 inh inactive, IDE cell inh 3, HNF4A DNA FP 4, CSN inh -2 and IDE act 20*.
CN1CCc2c(sc(/N=C/c3ccco3)c2C(N)=O)C1 was read as TPT1 inh 0, Rpn11 inh inactive, IDE cell inh -4, HNF4A DNA FP 2, CSN inh 6 and IDE act -1.
Screening Cc1c(C(=O)O)sc2nc(CSc3nnc(-c4ccc(F)cc4)n3C)[nH]c(=O)c12 returned TPT1 inh 1, Rpn11 inh inactive, IDE cell inh 1, HNF4A DNA FP -5, CSN inh -4 and IDE act -3.
Screening C/C(N)=C(/C#N)C(=O)COC(=O)C1CCC(C(C)(C)C)CC1 (configuration not stated) returned TPT1 inh -2, Rpn11 inh inactive, IDE cell inh 3, HNF4A DNA FP -1, CSN inh 117* and IDE act 0.
Screening Cc1ccc(CNc2ccc3nnc(-c4ccccc4)n3n2)cc1 returned TPT1 inh -1, Rpn11 inh inactive, IDE cell inh 0, HNF4A DNA FP 3, CSN inh 38* and IDE act 4.
Screening Cc1ccccc1S(=O)(=O)NC(=O)C1(C)CCN1C(=O)C(C)(C)c1ccccc1 (configuration not stated) returned Rpn11 inh inactive, HNF4A DNA FP 39* and CSN inh 1.
`Cc1cc(SCC(=O)c2ccccc2)nc(=O)[nH]1` gave TPT1 inh 3, Rpn11 inh inactive, IDE cell inh 0, HNF4A DNA FP 6, CSN inh 7 and IDE act 1.
For C#CCOCCOCCOCCNc1nc(N2CCN(C(=O)CCCCCCCCCCNC(=O)[C@H](CCCCN)n3cc(C)nn3)CC2)nc(N2CCN(C(=O)CCCCCCCCCCNC(=O)[C@@H]([C@H](C)O)n3cc(C)nn3)CC2)n1 the results were TPT1 inh -3, Rpn11 inh inactive, IDE cell inh 6, HNF4A DNA FP -1, CSN inh -2 and IDE act 21*.
Nc1sc(-c2ccccc2)cc1C(=O)NCCc1ccc(Cl)cc1 was read as HNF4A DNA FP 56* and CSN inh 9.
Cc1ccc(N=N/C(=C\O)C(=O)c2ccc(Cl)cc2)cc1 was read as TPT1 inh -2, Rpn11 inh inactive, IDE cell inh -8, HNF4A DNA FP 10, CSN inh -1 and IDE act 2.
CC(C)c1ccccc1NC(=O)COC(=O)c1c2c(nc3ccccc13)CCN(Cc1ccccc1)C2 was read as TPT1 inh -4, Rpn11 inh inactive, IDE cell inh -1, HNF4A DNA FP 0, CSN inh 0 and IDE act 5.
`CN1CCN(C(=O)CCN2C(=O)/C(=C\c3ccc(F)cc3)SC2=S)CC1` gave Rpn11 inh inactive, IDE cell inh 2, HNF4A DNA FP 5, CSN inh 3 and IDE act -2.
For CC(C)(Oc1ccc(Cl)cc1)C(=O)OCn1nnc2ccccc2c1=O the results were TPT1 inh -2, Rpn11 inh inactive, IDE cell inh 3, HNF4A DNA FP -3, CSN inh -1 and IDE act 4.
Screening Cc1c(O)ccc(/C(Cc2ccc3ccccc3n2)=N\O)c1O returned TPT1 inh -4, Rpn11 inh inactive, IDE cell inh -3, HNF4A DNA FP 5, CSN inh -1 and IDE act 6.
Screening COc1ccc(NC(=O)Nc2ccc3c(c2)C(=O)N([C@H](C)CO)C[C@H](C)[C@@H](CN(C)C(=O)NC(C)C)O3)cc1 returned Rpn11 inh inactive, IDE cell inh 0, HNF4A DNA FP -4, CSN inh -1 and IDE act 5.
`O=C(Nc1ccccc1)N1CCCN(c2ccc(C(F)(F)F)cn2)CC1` gave TPT1 inh 0, Rpn11 inh inactive, IDE cell inh -4, HNF4A DNA FP -1, CSN inh -1 and IDE act 0.
N#CC(C#N)=C1C=C2C=C(N3CCCCC3)CCC2CC1 (configuration not stated) was read as TPT1 inh 3 and IDE cell inh -30.
CN(C)c1ccc(C(=N)Cc2ccc3ccccc3n2)cc1 was read as Rpn11 inh inactive, HNF4A DNA FP 26 and CSN inh 44*.
For Cc1sc2nc(CSCC(=O)N(CCC#N)c3ccccc3)[nH]c(=O)c2c1C the results were TPT1 inh 23, Rpn11 inh active, IDE cell inh -3, HNF4A DNA FP 19, CSN inh 8 and IDE act -7.
C#CCOCCOCCOCCNc1nc(N2CCN(C(=O)[C@H](CCCCN)n3cc(CN)nn3)CC2)nc(N2CCN(C(=O)[C@H](CCCCN)n3cc(CN)nn3)CC2)n1 was read as Rpn11 inh inactive, IDE cell inh 2, HNF4A DNA FP 59*, CSN inh 39* and IDE act 1.
For COc1cc2c(-c3ccc(O)cc3)nc3c(c(C)nn3-c3ccccc3)c2cc1OC the results were TPT1 inh -1, Rpn11 inh inactive, IDE cell inh 0, HNF4A DNA FP 160*, CSN inh 1 and IDE act 5.
Screening Brc1ccc(C2=CC(c3cccs3)n3ncnc3N2)cc1 (configuration not stated) returned TPT1 inh -113, Rpn11 inh inactive, IDE cell inh 88*, HNF4A DNA FP -109, CSN inh -71 and IDE act -129.
`COc1cccc(-c2c(C(=O)N/N=C/c3cccnc3)nnn2-c2nonc2N)c1` gave TPT1 inh -6, Rpn11 inh inactive, IDE cell inh 4, HNF4A DNA FP -2, CSN inh 1 and IDE act 7.
For CC(C)CN(C(=O)COC(=O)c1ccc(Br)cc1)c1c(N)n(Cc2ccccc2)c(=O)[nH]c1=O the results were TPT1 inh 0, Rpn11 inh inactive, IDE cell inh -2, HNF4A DNA FP 1, CSN inh 4 and IDE act 22*.

Compound activity deposited in PubChem BioAssay by several laboratories.
